# Experimental data from different studies.
# Compare with care: the assays were run in different laboratories.
Structure (SMILES),system,conditions,AUC(0-t)
Cc1ccc(OCC(=O)N[C@@H](Cc2c[nH]c3ccccc23)C(=O)OC(C)C)cc1,"male Sprague-Dawley mouse, plasma","oral, 20 mg/kg",3260 ng·h/mL
Cc1ncsc1-c1ccc([C@H](C)NC(=O)[C@@H]2C[C@@H](O)CN2C(=O)[C@@H](NC(=O)CCCCCCCCCCC(=O)NCCCn2cc(-c3ccc4c(c3)CCN4C(=O)Cc3cccc(OC(F)(F)F)c3)c3c(N)ncnc32)C(C)(C)C)cc1,"mouse, plasma","intravenous, 1 mg/kg",835 ng·h/mL
O=C1CCC(N2Cc3cc(C4CCN(Cc5ccccc5)CC4)ccc3C2=O)C(=O)N1 (stereo not drawn),"male CD-1 mouse, plasma","oral, 3 mg/kg",594 ng·h/mL
Cc1cc(-c2ccnc3[nH]cc(F)c23)cc(F)c1[C@@]1(O)[C@H](C)CN(C(=O)CN)C[C@@H]1C,"male CD-1 mouse, plasma","intravenous, 1 mg/kg",18400 ng·h/mL
OCc1ccc(-c2nn(Cc3ccccc3)c3ccccc23)o1,"male CD-1 mouse, plasma","intravenous, 5 mg/kg",1070 ng·h/mL
CCCC[C@@H](NC(=O)[C@@H](Cc1cn(C(=O)OC)c2ccccc12)NC(=O)[C@H](CC(C)(C)C)NC(=O)N1[C@H](C)CCC[C@@H]1C)C(=O)O,"male CD-1 mouse, plasma","intravenous, 3 mg/kg",225 ng·h/mL
Cc1nc2ccc(OCc3ccc(C(F)(F)F)cc3)cc2[nH]1,"male BALB/c mouse, plasma","oral, 10 mg/kg",13200 ng·h/mL
CN(C)C(=O)c1cc2cnc(Nc3ccc(-c4ccc5c(=O)cc(N6CCOCC6)oc5c4)cc3)nc2n1C1CCCC1.Cl,"BALB/c mouse, plasma","oral, 20 mg/kg",7480 ng·h/mL
Cc1ccc(N(c2ccc(NC(=O)CN(C)c3ccccc3N3CCCC3=O)cc2)C(C)C)cc1,"male CD-1 mouse, plasma","oral, 20 mg/kg",2710 ng·h/mL
OCc1nc2ccc(NCc3ccc(C(F)(F)F)cc3)cc2[nH]1,"male BALB/c mouse, plasma","oral, 10 mg/kg",2730 ng·h/mL
COC1=CC(c2ccc[nH]2)=N/C1=C\c1[nH]c(Cc2ccc(OC(F)(F)F)cc2)cc1Cc1ccc(OC(F)(F)F)cc1,"male CD-1 mouse, liver","oral, 40 mg/kg, single dose",494000 ng·h/mL
NCc1ccc(-c2nn(Cc3ccncc3)c3ccccc23)o1,"male CD-1 mouse, plasma","intravenous, 5 mg/kg",1050 ng·h/mL
Oc1ccc([C@@H]2Oc3ccc(O)cc3[C@@H]3CCC[C@@H]32)cc1,"male C57BL/6 mouse, plasma","oral, 10 mg/kg",1.17 µM·h
COC1=CC(c2ccc[nH]2)=N/C1=C\c1cc(Cc2ccc(OC(F)(F)F)cc2)c(C)[nH]1.Cl,"male CD-1 mouse, plasma","oral, 40 mg/kg, single dose",8220 ng·h/mL
Cc1ncsc1-c1ccc([C@H](C)NC(=O)[C@@H]2C[C@@H](O)CN2C(=O)[C@@H](NC(=O)CCc2ccc(C#Cc3ccc(C(=O)NCCCn4cc(-c5ccc6c(c5)CCN6C(=O)Cc5cccc(OC(F)(F)F)c5)c5c(N)ncnc54)cc3)cn2)C(C)(C)C)cc1,"male C57BL/6 mouse, plasma","intravenous, 1 mg/kg",6600 ng·h/mL
C[C@@H](CN1CCC(n2c(=O)[nH]c3cc(Cl)ccc32)CC1)NC(=O)c1ccc2ccccc2c1,"male CD-1 mouse, plasma","intravenous, 1 mg/kg, single dose",11.9 ng·h/mL
NCc1ccc(-c2nn(Cc3ccccc3)c3ccccc23)o1,"male CD-1 mouse, plasma","oral, 10 mg/kg",891 ng·h/mL
Cc1cc(-c2ccnc3[nH]cc(F)c23)cc(F)c1[C@@]1(O)[C@H](C)CN(C2CCS(=O)(=O)CC2)C[C@@H]1C,"male CD-1 mouse, plasma","intravenous, 1 mg/kg",3020 ng·h/mL
